In ChEMBL document CHEMBL1123874, “Polychlorinated biphenyls and related compound interactions with specific binding sites for thyroxine in rat liver nuclear extracts” (J Med Chem, 1987):

Key:
[1] = Binding affinity of [125I]-T4 to rat liver nuclear extract at a dose of 37 ug/Kg
Outline: (§1)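 Male Sprague–Dawley rats (200–250 g), five per group, gavaged with TCDD (0, 12, 25, 37 or 50 µg/kg) in corn oil at 0.1 mL/kg; controls got corn oil. Livers were taken after 9 days and pooled per group. Nuclear extract (10 µg protein, buffer B, pH 7.6) was incubated 2 h at 25 °C with 0.1–2.4 nM [125I]T4. Bound ligand was isolated on Sephadex G-25, specific binding taken as total minus excess-T4, Scatchard analysis, duplicates.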

[2] = system: Rattus norvegicus; experiment: Body weight was determined in TCDD-treated rat at a dose of 12 ug/Kg; type: functional
Outline: (§2)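 Male Sprague–Dawley rats (200–250 g, 6 weeks old), in groups of five, were dosed by gavage with TCDD at 0, 12, 25, 37 or 50 µg/kg body weight in corn oil (0.1 mL/kg). Controls received corn oil alone. Animals were killed by CO2 9 days after dosing.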

[3] = system: Rattus norvegicus; experiment: Serum T4 level was determined in TCDD-treated rat at a dose of 37 ug/kg; type: functional, organism-based; outline: as §2
[4] = system: Rattus norvegicus; experiment: Number of T4 binding sites in rat liver from TCDD treated rats at a dose of 50 ug/Kg; type: functional; outline: as §1
[5] = system: Rattus norvegicus; experiment: Number of T4 binding sites in rat liver from TCDD treated rats at a dose of 25 ug/Kg; type: functional; outline: as §1
[6] = Binding affinity of [125I]T4 to rat liver nuclear extract (CONTROL); outline: as §1
[7] = system: Rattus norvegicus; experiment: Liver weight was determined in TCDD-treated rats at a dose of 37 ug/Kg; type: functional; outline: as §2
[8] = system: Rattus norvegicus; experiment: Number of T4 binding sites in rat liver from TCDD treated rats at a dose of 37 ug/Kg; type: functional; outline: as §1
[9] = species on record: Rattus norvegicus; experiment: Number of T4 binding sites in rat liver from TCDD treated rats; type: functional; outline: as §1
[10] = system: Rattus norvegicus; experiment: Serum T4 level was determined in TCDD-treated rat at a dose of 12 ug/Kg; type: functional, organism-based; outline: as §2
[11] = system: Rattus norvegicus; experiment: Liver weight was determined in TCDD-treated rats at a dose of 50 ug/Kg; type: functional; outline: as §2
[12] = system: Rattus norvegicus; experiment: Body weight was determined in TCDD-treated rats at a dose of 25 ug/Kg; type: functional; outline: as §2
[13] = system: Rattus norvegicus; experiment: Body weight was determined in TCDD-treated rats at a dose of 50 ug/Kg; type: functional; outline: as §2
[14] = system: Rattus norvegicus; experiment: Liver weight was determined in TCDD-treated rat at a dose of 12 ug/Kg; type: functional; outline: as §2
[15] = species on record: Rattus norvegicus; experiment: Body weight (after treatment) was determined; type: functional; outline: as §2
[16] = system: Rattus norvegicus; experiment: Serum T4 level was determined in TCDD-treated rat at a dose of 25 ug/Kg; type: functional, organism-based; outline: as §2
[17] = system: Rattus norvegicus; experiment: Liver weight was determined in TCDD-treated rats at a dose of 25 ug/Kg; type: functional; outline: as §2
[18] = system: Rattus norvegicus; experiment: Body weight was determined in TCDD-treated rats at a dose of 37 ug/Kg; type: functional; outline: as §2
[19] = Binding affinity of [125I]T4 to rat liver nuclear extract at a dose of 25 ug/Kg; outline: as §1
[20] = Binding affinity of [125I]T4 to rat liver nuclear extract at a dose of 50 ug/Kg; outline: as §1
[21] = species on record: Rattus norvegicus; experiment: Liver weight was determined in rats; type: functional; outline: as §2
[22] = system: Rattus norvegicus; experiment: Serum T4 level was determined in TCDD-treated rat at a dose of 50 ug/Kg; type: functional, organism-based; outline: as §2
[23] = species on record: Rattus norvegicus; experiment: Serum T4 level was determined in rats; type: functional, organism-based; outline: as §2
[24] = system: Rattus norvegicus; experiment: Number of T4 binding sites in rat liver from TCDD treated rats at a dose of 12 ug/Kg; type: functional; outline: as §1
[25] = Binding affinity of [125I]T4 to rat liver nuclear extract at a dose of 12 ug/Kg; outline: as §1

## Clc1cc2c(cc1Cl)Oc1cc(Cl)c(Cl)cc1O2 [2,3,7,8-TETRACHLORODIBENZO-P-DIOXIN]
[1]
  Kd: 690 pM
[2]
  Weight: 293 g
[3]
  Serum T4: < 4.1 µg/dL
[4]
  Activity: <6.65 nM/mg
[5]
  Activity: <4.12 nM/mg
[6]
  Kd: 700 pM
[7]
  Weight: <19.3 g
[8]
  Activity: <8.71 nM/mg
[9]
  Activity: <3.24 nM/mg
[10]
  Serum T4: < 5.6 µg/dL
[11]
  Weight: <19.9 g
[12]
  Weight: <273 g
[13]
  Weight: <271 g
[14]
  Weight: <18.9 g
[15]
  Weight: 302 g
[16]
  Serum T4: < 4.4 µg/dL
[17]
  Weight: <18.3 g
[18]
  Weight: <274 g
[19]
  Kd: 560 pM
[20]
  Kd: 720 pM
[21]
  Weight: 15.1 g
[22]
  Serum T4: < 4.2 µg/dL
[23]
  Serum T4: 7.6 µg/dL
[24]
  Activity: <4.06 nM/mg
[25]
  Kd: 480 pM
